Measured values as given in ChEMBL document CHEMBL1129978, “Effect of structural modification of enol-carboxamide-type nonsteroidal antiinflammatory drugs on COX-2/COX-1 selectivity” (J Med Chem, 1997).

Legend:
[1] = biological target: T1, Prostaglandin G/H synthase 1 (Homo sapiens, UniProt P23219); experiment: Inhibition of human Prostaglandin G/H synthase 1 at 1 ug/mL expressed as mean percent inhibition of control PGE-2 production
In short: (§1)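 Human COX-1 and COX-2 genes expressed in a baculovirus system; microsomes prepared from High Five insect cells and used as the enzyme source. Activity read as PGE2 production. Each dose run in duplicate wells within each experiment, and values given as mean percent inhibition of control PGE2.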

[2] = biological target: T1, Prostaglandin G/H synthase 1; experiment: Inhibition of human Prostaglandin G/H synthase 1 at 10 ug/mL expressed as mean percent inhibition of control PGE-2 production; in short: as §1
[3] = biological target: T1, Prostaglandin G/H synthase 1; experiment: Inhibition of human Prostaglandin G/H synthase 1 at 0.1 ug/mL expressed as mean percent inhibition of control PGE-2 production; in short: as §1

T1 sequence (P23219 whole entry): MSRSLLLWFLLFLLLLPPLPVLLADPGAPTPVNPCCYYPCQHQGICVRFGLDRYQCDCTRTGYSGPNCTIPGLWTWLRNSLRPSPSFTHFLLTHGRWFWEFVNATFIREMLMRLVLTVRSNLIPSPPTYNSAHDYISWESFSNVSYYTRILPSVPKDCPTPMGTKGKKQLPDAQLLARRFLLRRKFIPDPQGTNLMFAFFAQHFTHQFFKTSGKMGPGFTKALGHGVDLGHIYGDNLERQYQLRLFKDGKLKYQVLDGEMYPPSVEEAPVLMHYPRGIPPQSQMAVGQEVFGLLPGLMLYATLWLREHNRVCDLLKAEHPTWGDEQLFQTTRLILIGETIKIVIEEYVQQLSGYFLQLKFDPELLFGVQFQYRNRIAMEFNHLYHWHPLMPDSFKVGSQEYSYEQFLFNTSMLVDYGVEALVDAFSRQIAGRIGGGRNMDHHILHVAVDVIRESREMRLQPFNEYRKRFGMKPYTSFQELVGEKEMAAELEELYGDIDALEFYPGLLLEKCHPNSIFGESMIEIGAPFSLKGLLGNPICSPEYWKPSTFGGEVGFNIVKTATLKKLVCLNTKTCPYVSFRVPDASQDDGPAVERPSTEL

Structure (SMILES) | inhibition [1] [%] | inhibition [2] [%] | inhibition [3] [%]
Cc1cnc(NC(=O)C2=C(O)c3ccccc3S(=O)(=O)N2Cc2ccccc2)s1 | 10 | 42 | 3
Cc1cnc(NC(=O)C2=C(O)c3cc(Cl)ccc3SC2)s1 | 21 | 18 | 11
Cc1cnc(NC(=O)C2=C(O)c3cc(F)ccc3S(=O)(=O)N2C)s1 | 21 | 56 | 2
CCn1c2c(c3ccccc31)S(=O)(=O)N(C)C(C(=O)Nc1nccs1)=C2O | -1 | 81 | 
Cc1cnc(NC(=O)C2=C(O)c3cc(Cl)ccc3SC2C)s1 (stereo unspecified) | 20 | 30 | 12
Cc1ccc2c(c1)/C(=C(\O)Nc1ccc(Cl)cc1Cl)C(=O)N(C)C2=O | 100 | 100 | 79
COc1ccc2c(c1)C(O)=C(C(=O)Nc1ncc(C)s1)N(C)S2(=O)=O |  |  | -1
CN1C(O)=C(C(=O)Nc2ccccc2Cl)c2cc(F)ccc2S1(=O)=O | 96 | 100 | 32
Cc1cnc(NC(=O)C2=C(O)c3sc4cc(Cl)ccc4c3S(=O)(=O)N2C)s1 | 100 | 100 | 58
CN1C(O)=C(C(=O)Nc2ccc(Br)cc2)c2ccccc2S1(=O)=O | 88 | 100 | 54
CN1C(C(=O)Nc2ccccc2)=C(O)c2ccccc2S1(=O)=O | 16 | 26 | -8
Cc1cnc(N/C(O)=C2\C(=O)N(C)C(=O)c3ccc(Cl)cc32)s1 | 35 | 76 | 5
COc1ccc2c(c1)C(O)=C(C(=O)Nc1ccc(Cl)cc1)N(C)S2(=O)=O | 13 | 14 | 9
Cc1ccc2c(c1)S(=O)(=O)N(C)C(C(=O)Nc1ccccn1)=C2O | 29 | 45 | 18
CN1C(C(=O)Nc2nccs2)=C(O)c2c(c3ccccc3n2C)S1(=O)=O | 44 | 97 | -2
Cc1cc2c(o1)C(O)=C(C(=O)Nc1ncc(C)s1)N(C)S2(=O)=O | -7 | 1 | -8
COc1ccc2c(c1)C(O)=C(C(=O)Nc1ccccc1)N(C)S2(=O)=O | -5 | -3 | -6
O=C(Nc1ccccn1)C1=C(O)c2cc(Cl)ccc2SC1 | 58 | 92 | 27
CN1C(O)=C(C(=O)Nc2ccccn2)c2ccc(Cl)cc2S1(=O)=O | 41 | 45 | 7
COc1ccc2c(c1)c1c(n2C)C(O)=C(C(=O)Nc2nccs2)N(C)S1(=O)=O | 33 | 86 | 3

Structure (SMILES) | inhibition [1] [%] | inhibition [2] [%] | inhibition [3] [%]
Cc1cnc(NC(=O)C2=C(O)c3ccc4ccccc4c3S(=O)(=O)N2C)s1 | 100 | 100 | 80
O=C(Nc1cccc(Cl)c1)C1=C(O)c2ccccc2SC1 | 75 | 83 | 19
CCCc1csc(NC(=O)C2=C(O)c3ccccc3S(=O)(=O)N2C)n1 | 1 | 44 | -3
Cc1nnc(NC(=O)C2=C(O)c3ccccc3S(=O)(=O)N2C)s1 | 18 | 2 | 0
Cc1cnc(NC(=O)C2=C(O)c3ccccc3S(=O)(=O)N2)s1 | 18 | 41 | 14
CN1C(C(=O)Nc2ccccn2)=C(O)c2ccccc2S1(=O)=O | 10 | 35 | -7
CN1C(C(=O)Nc2ccccc2)=C(O)c2c(ccc3ccccc23)S1(=O)=O | -5 | 18 | 
Cc1cnc(NC(=O)C2=C(O)N(C)S(=O)(=O)c3ccc(Cl)cc32)s1 | 44 | 95 | 23
CN1C(C(=O)Nc2ncc(-c3ccccc3)s2)=C(O)c2ccccc2S1(=O)=O | 55 | 97 | 6
CN1C(C(=O)Nc2nccs2)=C(O)c2ccccc2S1(=O)=O | 17 | 51 | 
CCn1c2c(c3ccccc31)S(=O)(=O)N(C)C(C(=O)Nc1ccccc1)=C2O | 0 | 5 | -9
O=C(Nc1cccc(Cl)c1)C1=C(O)c2cc(Cl)ccc2[S+]([O-])C1 (stereo unspecified) | 17 | 76 | 0
CCN1C(C(=O)Nc2ncc(C)s2)=C(O)c2ccccc2S1(=O)=O | -6 | 27 | -2
O=C(Nc1cccc(Cl)c1)C1=C(O)c2ccccc2S(=O)(=O)C1 | 41 | 84 | 6
CN1C(C(=O)Nc2ccccn2)=C(O)c2ccc3ccccc3c2S1(=O)=O | 78 | 100 | 29
CN1C(C(=O)Nc2ccccn2)=C(O)c2c(c3cc(Cl)ccc3n2C)S1(=O)=O | 28 | 90 | 
Cc1cnc(NC(=O)C2=C(O)c3ccccc3SC2(C)C)s1 | 11 | 16 | 
Cc1ccc2c(c1)C(O)=C(C(=O)Nc1ccccn1)N(C)S2(=O)=O | 5 |  | -9
CN1C(C(=O)Nc2ccccc2)=C(O)c2c(c3cc(Cl)ccc3n2C)S1(=O)=O | 10 |  | 1

Continued, values first:

inhibition [1] [%] | inhibition [2] [%] | inhibition [3] [%] | Structure (SMILES)
62 | 73 | 22 | Cc1ccc2c(c1)/C(=C(\O)Nc1ccccn1)C(=O)N(C)C2=O
28 | 28 | 2 | Cc1ccc2c(c1)S(=O)(=O)N(C)C(C(=O)Nc1ccccc1)=C2O
32 | 97 | 1 | Cc1cnc(NC(=O)C2=C(O)c3c(c4ccccc4n3C)S(=O)(=O)N2C)s1
66 | 99 | -8 | CN1C(O)=C(C(=O)Nc2nccs2)c2ccc(Cl)cc2S1(=O)=O
100 | 100 | 57 | CN1C(O)=C(C(=O)Nc2ccc(Cl)cc2)c2cc3ccccc3cc2S1(=O)=O
29 | 35 | 16 | Cc1cnc(NC(=O)C2=C(O)c3ccccc3SC2)s1
16 | 17 | 15 | CN1C(C(=O)Nc2ccccc2)=C(O)c2cc(Cl)ccc2S1(=O)=O
64 | 88 | 4 | CN1C(C(=O)Nc2ccccc2)=C(O)c2ccc3ccccc3c2S1(=O)=O
9 | 44 | -2 | COc1ccc2c(c1)S(=O)(=O)N(C)C(C(=O)Nc1ccccn1)=C2O
5 |  | 1 | Cc1cc2c(s1)S(=O)(=O)N(C)C(C(=O)Nc1nccs1)=C2O
11 | 27 | 0 | CN1C(C(=O)Nc2ccccn2)=C(O)c2cc(F)ccc2S1(=O)=O
92 | 100 | 65 | CN1C(O)=C(C(=O)Nc2ccccc2)c2ccccc2S1(=O)=O
34 | 38 | 15 | CN1C(C(=O)Nc2ccc(Cl)cc2)=C(O)c2ccc3ccccc3c2S1(=O)=O
3 | 24 | 13 | CN1C(C(=O)c2c[nH]c3ccccc23)=C(O)c2ccccc2S1(=O)=O
16 | 40 | 6 | CN1C(C(=O)Nc2ccc(Cl)cc2)=C(O)c2cc(F)ccc2S1(=O)=O
-3 | 19 |  | Cn1c(C(=O)Nc2ccccn2)c(O)c2ccccc2c1=O
53 | 96 |  | CN1C(O)=C(C(=O)Nc2ccccn2)c2cc(Cl)ccc2S1(=O)=O
96 | 100 | 78 | Cc1cc2c(s1)S(=O)(=O)N(C)C(C(=O)Nc1ccccc1F)=C2O
80 | 95 | 16 | CN1C(C(=O)Nc2nccs2)=C(O)c2c(c3cc(Cl)ccc3n2C)S1(=O)=O
54 | 100 | 4 | O=C(Nc1ccc(Cl)cc1Cl)C1=C(O)N(Cc2ccccc2)S(=O)(=O)c2ccc(Cl)cc21
54 | 72 | 18 | CN1C(O)=C(C(=O)Nc2ccccc2)c2c(ccc3ccccc23)S1(=O)=O
34 | 83 | -1 | O=C(Nc1ccccn1)C1=C(O)c2ccccc2SC1
100 | 100 | 75 | CN1C(C(=O)Nc2nccs2)=C(O)c2ccc3ccccc3c2S1(=O)=O
23 | 18 | 6 | CN1C(C(=O)Nc2ccc(Cl)cc2)=C(O)c2cc(Cl)ccc2S1(=O)=O
31 | 69 | 8 | Cc1ccc2c(c1)S(=O)(=O)N(C)C(C(=O)Nc1ncc(C)s1)=C2O
14 | 90 | 0 | CN1C(C(=O)Nc2ccccn2)=C(O)c2c(c3ccccc3n2C)S1(=O)=O
26 | 62 | 11 | Cc1cnc(NC(=O)C2=C(O)c3cc(Cl)ccc3S(=O)(=O)N2C)s1
57 | 91 | 32 | CN1C(O)=C(C(=O)Nc2ccc(Cl)cc2Cl)c2sc(Cl)cc2S1(=O)=O
-10 | 25 |  | CN1C(C(=O)Nc2ccccn2)=C(O)c2c(ccc3ccccc23)S1(=O)=O
